# Assay outcomes: PubChem BioAssay, The Scripps Research Institute Molecular Screening Center
# GPR7 antag – GPR7 receptor antagonists, primary screen, cell-based, fluorescence, single concentration | GPR7-expressing cells, fluorescence antagonist assay | inhibition, % at 4.4 µM | 290,000 compounds, 1.1% hits | AID 1861, 2009; in the data active = inhibition above about 16%, passing the limit was not always enough;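 also: cells stimulated with the agonist NPW; 0% = agonist with vehicle and 100% = vehicle without agonist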
# CHO parental Ca – ATP-evoked calcium signal inhibitors, parental CHO, primary screen, counter-screen for OX1R antagonist project, cell-based, fluorescence, Fluo-8 calcium dye. parental CHO-K1, ATP-induced calcium, Fluo-8 fluorescence. inhibition, % at 5.6 µM. 330,000 compounds, 0.63% hits. AID 463079, 2010;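 active = inhibition above that plate's mean sample inhibition plus 3 SD, cut at about 26% in these data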;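 also: 0% = ATP-challenged DMSO wells and 100% = DMSO wells without ATP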
#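 Test system: untransfected parental CHO cell line; also added: ATP stimulus; dosing: 5.6 µM, single dose; signal: calcium-sensitive Fluo-8 fluorescence; measure: percent inhibition of ATP-evoked calcium rise, normalized to controls; benchmarks: low control ATP plus DMSO, high control DMSO only; replication: one well per compound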
# TAAR1 antag – human TAAR1 antagonists, primary screen, Fluo-8 calcium fluorescence, CHO RD-HGA16 cells. antagonist. inhibition, % at 3 µM. 360,000 compounds, 1.5% hits;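 active = inhibition above a per-plate cutoff, the mean inhibition of test compounds on that plate plus 3 SD, cut at about 49% in these data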;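 also: 0% = DMSO plus EC80 beta-PEA response and 100% = DMSO alone without agonist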
# Target sequence (Q96RJ0 whole entry, looked up): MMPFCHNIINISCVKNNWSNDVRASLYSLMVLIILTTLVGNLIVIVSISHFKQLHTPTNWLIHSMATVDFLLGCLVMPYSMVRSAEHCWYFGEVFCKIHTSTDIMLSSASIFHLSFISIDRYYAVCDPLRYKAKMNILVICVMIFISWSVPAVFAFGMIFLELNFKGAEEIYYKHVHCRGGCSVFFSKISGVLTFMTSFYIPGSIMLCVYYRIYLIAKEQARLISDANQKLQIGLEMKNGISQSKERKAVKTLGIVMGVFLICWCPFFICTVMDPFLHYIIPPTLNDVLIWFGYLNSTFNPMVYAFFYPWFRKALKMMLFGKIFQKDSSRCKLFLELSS
#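 System: RD-HGA16 CHO cells with stable hTAAR1 and Gα16 | Probe or stimulus: EC80 β-phenethylamine stimulus | Dosing: 3 µM, single point | Times: Dye loading 75 min at 37 °C, then 30 min room temperature | Measured by: Fluo-8 calcium-sensitive fluorescence | Read-out basis: % inhibition of agonist calcium response | Replicates: n of 1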
# TAAR1 agonist – human TAAR1 agonists, primary screen, Fluo-8 calcium fluorescence, CHO RD-HGA16 cells; vehicle wells 0%, saturating PEA agonist 100%; activation, % at 3 µM; 360,000 compounds, 0.99% hits;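 active = activation above the mean activation of all test compounds in the run plus 3 SD, cut at about 38% in these data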
#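 Test system: RD-HGA16 (CHO) cells co-expressing Gα16 and hTAAR1 | Doses: Single dose, 3 µM | Schedule: 17-24 h seeding, 75 min 37 °C dye, 30 min RT | Evaluation: % activation from peak over basal fluorescence ratio, DMSO-to-PEA scaled | Technique: Kinetic Fluo-8 calcium fluorescence | Benchmarks: Low control DMSO, high control PEA (EC100)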
# OX1R antag-1 – OX1R (HCRTR1) antagonists, primary screen, fluorescence, CHO/OX1R cells, Fluo-8 calcium, orexin A | 330,000 compounds, 0.43% hits | Fluo-8 calcium fluorescence | Orexin/Hypocretin receptor type 1 (Homo sapiens), O43613 | inhibition, % at 5 µM | AID 434989, 2010;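 active = inhibition above its plate's threshold, mean inhibition of all tested compounds on the plate plus 3 SD, cut at about 37% in these data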;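 also: 0% = orexin A challenge wells and 100% = SB-334867-A antagonist wells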
# Target sequence (O43613 whole entry, looked up): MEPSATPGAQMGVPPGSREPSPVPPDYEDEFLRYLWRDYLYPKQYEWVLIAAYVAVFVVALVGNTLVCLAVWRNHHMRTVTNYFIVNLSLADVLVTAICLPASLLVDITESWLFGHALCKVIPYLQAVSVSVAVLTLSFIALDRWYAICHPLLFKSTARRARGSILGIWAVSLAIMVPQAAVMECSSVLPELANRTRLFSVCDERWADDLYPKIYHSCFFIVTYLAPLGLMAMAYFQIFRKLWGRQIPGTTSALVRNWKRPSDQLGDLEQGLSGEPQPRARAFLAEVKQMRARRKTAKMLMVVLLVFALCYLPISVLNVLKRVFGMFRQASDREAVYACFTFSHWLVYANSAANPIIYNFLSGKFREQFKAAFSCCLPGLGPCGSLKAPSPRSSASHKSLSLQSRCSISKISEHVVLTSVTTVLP
# OX1R antag-2 – antagonists of human orexin 1 receptor (OX1R). Orexin/Hypocretin receptor type 1 (Homo sapiens), O43613. OX1R-expressing cells, FRET antagonist read-out. inhibition, % at 6.6 µM. 330,000 compounds, 1.8% hits; in the data active = inhibition mostly above about 38%, no sharp cut-off; inactive = mostly below about 40%;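 also: 0% = agonist challenge alone and 100% = reference antagonist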
# TAAR1 ag conf – human TAAR1 agonists, retest of hits, confirmation, Fluo-8 calcium fluorescence, CHO RD-HGA16 cells; activation, % at 3 µM; scaled: DMSO 0%, maximal phenethylamine 100%; shares compounds with TAAR1 agonist; 2,400 compounds, 82% hits;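 active = activation above a cutoff set at the run's mean compound activation plus 3 SD, cut at about 39% in these data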
# Ga16 nonsel ag – nonselective calcium mobilization agonists, CHO-Ga16 cells, counter-screen for hTAAR1 agonist project, cell-based, fluorescence, CHO-Ga16 parental line; shares compounds with TAAR1 agonist; Fluo-8 calcium fluorescence; normalized to maximal ATP response, DMSO zero; activation, % at 3 µM; 2,400 compounds, 50% hits; AID 651787, 2012;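 active = activation above the run cutoff, the mean activation over all tested wells plus 3 SD, cut at about 12% in these data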;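 also: 0% = DMSO wells and 100% = maximal ATP response on the peak over basal ratio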
# TAAR1 desensitize – TAAR1 desensitization by agonist hits, confirmation, counter-screen for TAAR1 agonist project, cell-based, fluorescence, tachyphylaxis; shares compounds with TAAR1 agonist; CHO RD-HGA16 hTAAR1, Fluo-8 calcium, beta-PEA response inhibition; inhibition, % at 3 µM; 2,400 compounds, 46% hits; AID 651951, 2012;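 active = inhibition above the run cutoff, the mean inhibition of all test compounds plus 3 SD, cut at about 49% in these data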;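 also: beta-PEA stimulus applied at its EC80; loss of beta-PEA calcium signal after compound pretreatment read as receptor desensitization; 0% = DMSO with beta-PEA at EC80 and 100% = DMSO alone without agonist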
# Ga16 nonsel ant – inhibition of ATP-evoked calcium response in CHO-Ga16 cells, counter-screen for TAAR1 agonist project, cell-based, fluorescence; shares compounds with TAAR1 agonist; CHO-Ga16 ATP-induced calcium, Fluo-8 fluorescence; inhibition, % at 3 µM; 2,400 compounds, 39% hits; AID 651952, 2012;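 active = inhibition above the plate's mean compound inhibition plus 3 SD, computed per plate, cut at about 22% in these data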;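 also: 0% = EC80 ATP with DMSO and 100% = DMSO wells without ATP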
# * marks the source's active call; other numbers are inactive results; nt = no result shown. Shown are actives, neighbours in structure and some others; about 4.6% of the full set was active somewhere.
SMILES,GPR7 antag,CHO parental Ca,TAAR1 antag,TAAR1 agonist,OX1R antag-1,OX1R antag-2,TAAR1 ag conf,Ga16 nonsel ag,TAAR1 desensitize,Ga16 nonsel ant
C[C@H]1CN([C@@H](C)CO)C(=O)CCCn2nncc2CO[C@@H]1CN(C)C(=O)Nc1ccccc1F,nt,nt,-13.9,2.5,nt,nt,nt,nt,nt,nt
CCOC(=O)c1ccc(NC(=O)CN(Cc2ccc(Cl)cc2)S(C)(=O)=O)cc1,6.2,-7.1,-3.5,13.8,-16.0,11.7,nt,nt,nt,nt
CCSC1=NSC2=NC(=O)/C(=C\c3coc4ccccc4c3=O)C(=N)N12,10.4,59.0*,107.8*,252.2*,54.0*,43.8,204.4*,278.9*,102.9*,99.2*
O=C(Nc1n[nH]c(=S)s1)c1ccc2ccccc2c1,13.1,15.4,19.6,57.2*,2.1,2.7,42.3*,19.8*,2.1,5.2
Cc1cc(Cl)ccc1NC(=O)NC1CCN(S(=O)(=O)c2ccc(F)cc2)CC1,-5.0,-5.7,16.7,4.6,-18.7,21.8,nt,nt,nt,nt
Cc1ccc(NC(=O)N2CCCC(c3ccccc3)C2)cc1 (centres undefined),-5.8,-5.1,20.8,49.5*,-9.3,-1.5,58.2*,-1.4,32.8,3.2
O=C(CSc1nnc(CNc2ccccc2)o1)N1CCc2ccccc21,-15.8,12.5,75.0*,74.1*,2.1,19.8,9.5,9.2,13.7,13.3
CCCCNC(=O)C1(C)CCCCN1C(=O)c1ccc2c(c1)C(C)(C)CCC2(C)C (centres undefined),nt,nt,-12.4,17.4,nt,nt,nt,nt,nt,nt
O=c1c2ccccc2nnn1Cc1nnc(-c2ccccc2Br)o1,-2.8,-24.4,-1.2,66.7*,-37.2,16.6,114.5*,79.7*,22.0,0.9
O=C(CCCO)NNc1c2ccccc2nc2ccccc12,-1.4,-1.2,6.2,1.6,-4.1,13.2,nt,nt,nt,nt
COc1cc2c(cc1OC)[C@@]1(c3ccccc3)CCCC[C@H]1[C@@H]2NC(=O)C(F)(F)F,nt,nt,-18.1,1.1,nt,nt,nt,nt,nt,nt
NC(=O)CCC(NC(=O)c1ccc(Cl)cc1)C(=O)NCCc1ccc2c(c1)OCCO2 (centres undefined),nt,nt,-36.8,1.6,nt,nt,nt,nt,nt,nt
Nc1[nH]c(C(=O)c2ccc(Br)cc2)c(-c2ccncc2)c1C(=O)NCCc1c[nH]c2ccccc12,nt,nt,37.6,8.2,nt,nt,nt,nt,nt,nt
CCCn1c(NC(=O)C2COc3ccccc3O2)nc2ccccc21 (centres undefined),0.6,-16.3,48.7*,50.9*,-17.9,21.3,6.8,2.4,8.1,17.6
O=C(NNC(=S)NC(=O)c1ccc(Br)cc1)c1cccc([N+](=O)[O-])c1,14.8,0.6,35.3,135.2*,-1.8,1.8,105.0*,87.9*,40.2,20.9
O=C(Nc1ccc(Cl)c([N+](=O)[O-])c1)c1ccc(NCCCN2CCOCC2)c([N+](=O)[O-])c1,-6.6,42.4*,91.1*,75.5*,1.4,24.0,76.8*,28.0*,98.8*,35.2*
Cc1ccc(C(=O)NC(=S)NNC(=O)c2ccc([N+](=O)[O-])cc2)cc1,5.8,-5.1,-13.7,28.5,-22.5,8.7,nt,nt,nt,nt
Cc1cccc(C(=O)NNC(=S)NC(=O)c2ccccc2)c1,nt,36.5*,106.7*,169.3*,62.3*,8.4,133.0*,105.0*,91.9*,74.9*
Cc1cccn2c(=O)c3cc(C(=O)NCc4ccc(F)cc4)c(=N)n(CC4CCCO4)c3nc12 (centres undefined),-4.9,-14.2,-26.0,3.1,-16.7,22.5,nt,nt,nt,nt
Cc1cc(C)cc(NC(=O)N2CCc3ccccc3C2)c1,6.4,nt,11.2,58.0*,nt,nt,67.2*,-0.9,11.3,2.7
Cc1cc(N/N=C/c2ccc(O)cc2O)nc(N2CCOCC2)n1,-10.1,1.4,nt,nt,-15.9,14.4,nt,3.9,nt,9.2
CCc1sc(C(=O)Nc2cccnc2)cc1Br,-12.2,-18.8,22.5,64.9*,-10.7,36.9,48.1*,32.6*,16.0,10.9
CC(C)/C=C/C(=O)N1CCC(N2CCC(C(=O)NCC3CCCO3)CC2)CC1 (centres undefined),nt,nt,-1.1,-0.3,nt,nt,nt,nt,nt,nt
NC(=O)c1cc(-c2csc(NCCc3ccccc3)n2)ccc1O,-1.0,-16.3,-10.8,48.8*,-17.3,15.2,45.9*,6.3,21.2,18.7
CN(C(=O)c1ccc(NC(=O)Cc2ccc([N+](=O)[O-])cc2)cc1)C1CC1,nt,5.7,38.6,77.3*,11.0,2.8,97.1*,41.5*,34.7,17.1
SMILES,GPR7 antag,CHO parental Ca,TAAR1 antag,TAAR1 agonist,OX1R antag-1,OX1R antag-2,TAAR1 ag conf,Ga16 nonsel ag,TAAR1 desensitize,Ga16 nonsel ant
Cc1ccsc1/C=N\Nc1cn[nH]c(=O)c1Cl,-11.1,-4.9,54.0*,73.5*,5.0,23.4,87.4*,-0.2,77.4*,1.9
O=C(CSc1nnc(-c2cccc(Br)c2)o1)N1CCOCC1,-13.4,-2.3,-14.0,1.9,6.0,20.4,nt,nt,nt,nt
CCOC(=O)CC1(Cc2ccccc2)Oc2ccccc2O1,nt,nt,-42.2,0.7,nt,nt,nt,nt,nt,nt
Cc1csc(NC(=O)C2=NN(c3ccccc3)C(=O)CC2)n1,19.6,-9.9,7.0,8.8,-12.6,20.3,nt,nt,nt,nt
O=C(NC1CCCc2ccccc21)C12CC3CC(CC(O)(C3)C1)C2 (centres undefined),-6.6,-27.8,-2.7,-0.8,-22.7,11.7,nt,nt,nt,nt
O=C(NNC(=S)NC(=O)c1ccccc1)c1ccc([N+](=O)[O-])cc1,4.2,-2.8,27.2,64.3*,-9.8,3.9,70.2*,45.5*,18.7,21.6*
